Screening data as filed in PubChem.
A selection: hits, their analogues and other compounds. The true share with any hit is near 3.8%.
FN deposition inh: inhibitors of fibronectin matrix deposition, primary screen, AH1F cells, Alexa488-fibronectin fluorescence, plate reader; AH1F fibroblasts, overnight; inhibition, % at 12.6 µM; actives 0.086% (n = 350,000);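 active means mean inhibition across replicates of 30% or more, regardless of how many single replicates reach that level; inconclusive means mean under 30% yet at least half of replicates reach 30%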;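 further: positive control wells lacked labelled fibronectin entirely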
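Assay system: AH1F fibroblast monolayer, labelled fibronectin deposition. Amount: 10000 cells per well. Also added: labelled fibronectin 24 nM. Compound: single-point pinned compound. Incubation: cell attachment 1 h, compound and FN exposure overnight. Detection: fluorescence after three HBSS washes, excitation 485 nm, emission 525 nm. Read-out: inhibition of fibronectin deposition signal.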
SIRT5 block: SIRT5 desuccinylase inhibitors, primary screen, biochemical, fluorescence imaging, single point, set 5; actives 1.1% (n = 330,000); inhibition, % at 15 µM; Purified SirT5, succinyl-peptide AMC, trypsin-coupled fluorescence; AID 652115, 2013; in the data active means inhibition above about 15%; inconclusive means no clear call, values can overlap the other calls
Target sequence (Q9NXA8 whole entry, looked up): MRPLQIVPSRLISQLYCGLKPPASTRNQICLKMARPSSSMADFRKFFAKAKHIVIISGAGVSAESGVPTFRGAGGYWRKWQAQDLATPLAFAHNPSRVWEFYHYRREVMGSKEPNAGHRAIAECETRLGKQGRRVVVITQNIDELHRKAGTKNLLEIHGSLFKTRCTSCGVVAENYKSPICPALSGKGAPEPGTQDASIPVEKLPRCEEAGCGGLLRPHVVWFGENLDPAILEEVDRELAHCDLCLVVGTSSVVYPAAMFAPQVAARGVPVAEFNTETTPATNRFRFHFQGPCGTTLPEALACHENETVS
FGF22 binding: binders of human FGF22 protein, primary screen, FGF22 synaptogenesis inhibitor project, biophysical, thermal shift, single point; actives 1.5% (n = 340,000); Fibroblast growth factor 22 (Homo sapiens), Q9HCT0; recombinant FGF22 thermal shift, SYPRO orange fluorescence; percent of sucrose octasulfate shift, DMSO zero; AID 651658, 2012; activity (Tm shift, normalised), % at 9.99 µM;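 active means mean Tm shift, scaled 0 neutral to 100 positive control, at about 1.3% or above, every replicate too, limit read from the data; inconclusive means no clear call, values can overlap the other calls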
Target sequence (Q9HCT0 whole entry, looked up): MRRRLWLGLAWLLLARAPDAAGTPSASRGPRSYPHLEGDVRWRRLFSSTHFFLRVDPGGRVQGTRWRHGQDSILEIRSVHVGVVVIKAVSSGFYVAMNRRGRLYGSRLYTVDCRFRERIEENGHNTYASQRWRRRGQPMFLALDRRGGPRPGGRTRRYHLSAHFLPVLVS
ARNT-TACC3 inh: disruptors of ARNT/TACC3 protein interaction, primary screen, biochemical, AlphaScreen, single concentration; Transforming acidic coiled-coil-containing protein 3 (Homo sapiens), Q9Y6A5; AlphaScreen His-ARNT PAS-B/GST-TACC3 binding, luminescence; TACC3 fragment carries E629A point mutation; inhibition, % at 9.99 µM; AID 623870, 2012; actives 0.66% (n = 390,000);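 active means mean inhibition of replicates at least 50% and at least half of replicates each reaching 50%; inconclusive means half or more replicates reach 50% but mean below 50%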;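 further: 0% = complete ARNT plus TACC3 wells and 100% = ARNT alone without TACC3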
DENV2 CPE rescue: inhibitors of DENV2 cytopathic effect, primary screen, cell-based, plate reader, single concentration; DENV2-infected cells, cytopathic effect rescue; CPE inhibition, % at 9.99 µM; actives 1.7% (n = 350,000); AID 651640, 2012; in the data active means CPE inhibition above about 20%, passing the limit was not always enough; inconclusive means no clear call, values can overlap the other calls; tested in BHK-21 cells;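 further: 0% = median of neutral control wells and 100% = median of positive control wells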
XiGFP reactiv: activators of inactive X chromosome reactivation, primary screen, imaging, XiGFP fibroblasts, GFP high-content imaging, set 2; activation, % at 7.58 µM; AID 743238, 2013; actives 0.055% (n = 360,000); XiGFP mouse fibroblasts, % GFP-positive cells imaging, 3 d; cells co-treated with 5-aza-dC sensitizer; scaled so ellipticine positive control = 100%;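 active means mean normalized replicate activation at least 10% and every replicate at or above 10%; inconclusive means only one of the two criteria met; inactive means mean below 10% and not all replicates reach 10%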;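 further: 0% = median of on-plate neutral control wells and 100% = ellipticine 6 µM median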
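System: 68-5-11 XiGFP fibroblast line; Timing: 3 days compound exposure; Compound dosing: one concentration, pinned; Benchmarks: positive control ellipticine, 6 µM final; Buffer or medium: DMEM containing 5-aza-dC.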
* marks the source's active call; other numbers are inactive results.

How did CC(C)CC#Cc1ccc2c(c1)O[C@@H](CN(C)Cc1cccnc1)[C@@H](C)CN([C@H](C)CO)S2(=O)=O do in these assays?
FN deposition inh: -5; FGF22 binding: 0; DENV2 CPE rescue: 9; XiGFP reactiv: 0

How did CC(C)NC(=O)N1[C@@H](CO)[C@@H]2c3ccccc3N(C(=O)Nc3ccc(F)cc3)C[C@@H]21 do in these assays?
SIRT5 block: 0; FGF22 binding: 0; ARNT-TACC3 inh: 3; DENV2 CPE rescue: -1; XiGFP reactiv: 0

Results for CCCc1nc2ccc(C(=O)OC)cn2c1Cc1ccccc1OC ?
FN deposition inh: -6; SIRT5 block: -4; FGF22 binding: 0; DENV2 CPE rescue: 0; XiGFP reactiv: 0

Results for CCCC(=O)N1CC2(C1)CN(S(=O)(=O)c1ccc(C)cc1)[C@H](CO)c1[nH]c3cc(OC)ccc3c12 ?
FN deposition inh: -1; SIRT5 block: 15*; DENV2 CPE rescue: -1; XiGFP reactiv: 0

How did C#CCOCCOCCOCCNc1nc(N2CCN(C(=O)C(CCC(=O)O)n3cc(C(N)CC(C)C)nn3)CC2)nc(N2CCN(C(=O)C(Cc3cc4ccccc4[nH]3)n3cc(C(N)Cc4ccc(O)cc4)nn3)CC2)n1 (stereo not given) do in these assays?
ARNT-TACC3 inh: 46*

Results for COc1cc(NC(=O)c2cccs2)c(OC)cc1NC(=O)c1cccs1 ?
ARNT-TACC3 inh: 1

What do the screens show for `N#C/C(=C\c1cccnc1)C(=O)Nc1ccccc1`?
FN deposition inh: 13; ARNT-TACC3 inh: 3; XiGFP reactiv: 0

Results for COc1ccc(S(=O)(=O)NCC(=O)NCc2cc(=O)n(C)c(=O)n2C)cc1 ?
FN deposition inh: -1; SIRT5 block: 8; FGF22 binding: 0; ARNT-TACC3 inh: -14; DENV2 CPE rescue: 57*; XiGFP reactiv: 0

Results for Cc1ccc(CNC(=O)CNC(=O)c2c(C)nn(C)c2Cl)cc1 ?
FN deposition inh: 2; SIRT5 block: 0; ARNT-TACC3 inh: -3; DENV2 CPE rescue: 2; XiGFP reactiv: 0

Results for C[C@H](CO)N1C[C@H](C)[C@H](CN(C)Cc2ccc(-c3ccccc3)cc2)Oc2c(NC(=O)C3CCCCC3)cccc2C1=O ?
FN deposition inh: -2; XiGFP reactiv: -1

What do the screens show for `CNC[C@H]1OCCCC[C@H](C)Oc2ccc(NC(=O)Nc3ccc(OC)cc3)cc2C(=O)N([C@@H](C)CO)C[C@@H]1C`?
FN deposition inh: -8; SIRT5 block: -3; FGF22 binding: 0; ARNT-TACC3 inh: 0; DENV2 CPE rescue: 1; XiGFP reactiv: 0

How did COc1ccc(S(=O)(=O)Nc2ccc3c(c2)C(=O)N([C@H](C)CO)C[C@H](C)[C@@H](CN(C)Cc2ccccc2)OCCCC[C@H](C)O3)cc1 do in these assays?
FN deposition inh: 9; FGF22 binding: 0; ARNT-TACC3 inh: -1; DENV2 CPE rescue: 4; XiGFP reactiv: 0

Results for Cc1ccc(S(=O)(=O)Nc2ccc3cn[nH]c3c2)cc1C ?
FN deposition inh: 6; FGF22 binding: 44*; DENV2 CPE rescue: 1; XiGFP reactiv: 0

Results for COc1cc(N=c2oc3c(C)ncc(CO)c3cc2C(N)=O)cc(OC)c1OC ?
FN deposition inh: 0; SIRT5 block: -5; FGF22 binding: 0; ARNT-TACC3 inh: 35*; DENV2 CPE rescue: 5; XiGFP reactiv: 0

What do the screens show for `CCCN1CCN(c2ccc([N+](=O)[O-])cc2C#N)CC1`?
FN deposition inh: -7; SIRT5 block: -1; FGF22 binding: 43*; ARNT-TACC3 inh: 2; DENV2 CPE rescue: -5; XiGFP reactiv: 0

What do the screens show for `CN1C(=O)c2cc(NC(=O)c3cccs3)ccc2OC[C@@H]2O[C@@H](CC(=O)N3CCOCC3)CC[C@@H]21`?
FN deposition inh: -2; SIRT5 block: 2; FGF22 binding: 0; ARNT-TACC3 inh: -2; DENV2 CPE rescue: 18; XiGFP reactiv: 0

What do the screens show for `Cc1cc(NC(=O)COc2ccccc2C)no1`?
FN deposition inh: -18; SIRT5 block: -3; FGF22 binding: 44*; ARNT-TACC3 inh: -14; XiGFP reactiv: 0

How did O=C(Nc1ccc(O)cc1C(=O)O)c1ccc(NC(=O)c2ccco2)cc1 do in these assays?
FN deposition inh: 6; SIRT5 block: 5; FGF22 binding: 2.1*; ARNT-TACC3 inh: 13; DENV2 CPE rescue: 0; XiGFP reactiv: 0

How did CO[C@H]1CN(C)C(=O)c2cc(NC(=O)c3ccccc3F)ccc2OC[C@@H](C)N(C(C)=O)C[C@@H]1C do in these assays?
FN deposition inh: -11; SIRT5 block: 2; FGF22 binding: 0; ARNT-TACC3 inh: -7; DENV2 CPE rescue: 70*; XiGFP reactiv: 0

Results for CC(C)CCN1CCN(Cc2nc3ccccc3s2)CC1CCO (stereo not given) ?
FN deposition inh: 1; SIRT5 block: -1; FGF22 binding: 0; ARNT-TACC3 inh: -3; DENV2 CPE rescue: 0; XiGFP reactiv: 0

How did CCCN1C[C@@H](C)[C@@H](OC)CN(C)C(=O)c2ccc(NC(=O)c3ccccc3F)cc2OC[C@@H]1C do in these assays?
FN deposition inh: -13; SIRT5 block: -2; FGF22 binding: 0; ARNT-TACC3 inh: -1; DENV2 CPE rescue: -1; XiGFP reactiv: 0

What do the screens show for `Cc1ccc([N+](=O)[O-])cc1NC(=O)CN(C(=O)c1ccccc1Cl)C1CCCCC1`?
FN deposition inh: 32*; SIRT5 block: -3; FGF22 binding: 0; DENV2 CPE rescue: inconclusive; XiGFP reactiv: 0

How did COCCNC(=O)C[C@@H]1CC[C@@H]2[C@H](COC[C@H](O)CN2C(=O)Nc2ccccc2OC)O1 do in these assays?
FN deposition inh: 3; SIRT5 block: 3; FGF22 binding: 0; ARNT-TACC3 inh: -2; DENV2 CPE rescue: -2; XiGFP reactiv: 1

How did O=C(O)C(Cc1ccccc1)NS(=O)(=O)c1ccc(Cl)cc1 (stereo not given) do in these assays?
FN deposition inh: 2; SIRT5 block: 2; FGF22 binding: 0; ARNT-TACC3 inh: 1; DENV2 CPE rescue: -3; XiGFP reactiv: 0
